# Measurements published in ChEMBL document CHEMBL1255506, “Discovery of quinolines as selective glucocorticoid receptor agonists” (Bioorg Med Chem Lett, 2010).
# Biological target: T1, Mineralocorticoid receptor (Homo sapiens, UniProt P08235)
# T1 sequence (P08235 whole entry): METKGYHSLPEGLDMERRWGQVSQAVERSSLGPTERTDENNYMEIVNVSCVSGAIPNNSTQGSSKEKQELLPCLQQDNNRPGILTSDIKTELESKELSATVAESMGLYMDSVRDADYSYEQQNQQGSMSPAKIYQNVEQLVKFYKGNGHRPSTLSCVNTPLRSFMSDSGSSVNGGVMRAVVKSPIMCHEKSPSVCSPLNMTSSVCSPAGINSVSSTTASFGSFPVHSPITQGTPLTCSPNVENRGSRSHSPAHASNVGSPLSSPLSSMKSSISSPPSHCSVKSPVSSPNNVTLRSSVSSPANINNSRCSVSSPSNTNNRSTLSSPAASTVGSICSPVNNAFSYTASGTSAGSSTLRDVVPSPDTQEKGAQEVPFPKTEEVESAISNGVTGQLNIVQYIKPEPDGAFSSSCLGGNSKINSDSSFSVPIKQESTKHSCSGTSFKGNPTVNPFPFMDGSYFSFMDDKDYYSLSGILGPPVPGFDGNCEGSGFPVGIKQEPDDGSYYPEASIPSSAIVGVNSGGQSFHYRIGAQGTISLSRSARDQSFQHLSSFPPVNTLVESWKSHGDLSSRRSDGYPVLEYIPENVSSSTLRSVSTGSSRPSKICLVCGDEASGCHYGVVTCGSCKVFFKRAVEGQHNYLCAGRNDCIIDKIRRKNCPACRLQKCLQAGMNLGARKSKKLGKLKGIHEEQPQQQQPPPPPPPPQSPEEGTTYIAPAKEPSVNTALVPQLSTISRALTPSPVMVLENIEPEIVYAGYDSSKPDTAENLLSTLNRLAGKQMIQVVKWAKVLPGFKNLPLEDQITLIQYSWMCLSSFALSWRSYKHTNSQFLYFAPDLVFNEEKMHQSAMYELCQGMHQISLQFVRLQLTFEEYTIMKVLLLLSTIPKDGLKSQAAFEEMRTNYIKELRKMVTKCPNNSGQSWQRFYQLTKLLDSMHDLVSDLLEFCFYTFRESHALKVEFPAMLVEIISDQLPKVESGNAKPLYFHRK
# Assay: Binding affinity to human recombinant mineralocorticoid receptor expressed in baculovirus infected Sf9 cells
# Summary of the method: (§1)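 Extracts of Sf9 cells infected with recombinant baculovirus encoding the human receptor served as receptor source for competitive binding. Run in duplicate; pIC50 derived, value error stated as 0.2.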
row,Compound,IC50 [µM]
1,COc1ccc(F)cc1C(C)(C)CC(O)(CNc1ccc2c(=O)onc(C)c2c1)C(F)(F)F (configuration not stated),> 1
2,COc1ccc(F)cc1C(C)(C)CC(O)(C(=O)Nc1ccc2c(=O)onc(C)c2c1)C(F)(F)F (configuration not stated),0.00794
3,Cc1noc(=O)c2ccc(NC(=O)C(O)(CC(C)(C)c3cccc4c3OCC4)C(F)(F)F)cc12 (configuration not stated),0.0794
4,COc1ccc(F)cc1C(C)(C)CC(O)(CNc1cccc2nc(C)ccc12)C(F)(F)F (configuration not stated),> 1
5,CC(C)(CC(O)(CNc1cccc2ccccc12)C(F)(F)F)c1cc(F)ccc1O (configuration not stated),> 1

# Biological target: T2, Glucocorticoid receptor (Homo sapiens, UniProt P04150)
# T2 sequence (P04150 whole entry): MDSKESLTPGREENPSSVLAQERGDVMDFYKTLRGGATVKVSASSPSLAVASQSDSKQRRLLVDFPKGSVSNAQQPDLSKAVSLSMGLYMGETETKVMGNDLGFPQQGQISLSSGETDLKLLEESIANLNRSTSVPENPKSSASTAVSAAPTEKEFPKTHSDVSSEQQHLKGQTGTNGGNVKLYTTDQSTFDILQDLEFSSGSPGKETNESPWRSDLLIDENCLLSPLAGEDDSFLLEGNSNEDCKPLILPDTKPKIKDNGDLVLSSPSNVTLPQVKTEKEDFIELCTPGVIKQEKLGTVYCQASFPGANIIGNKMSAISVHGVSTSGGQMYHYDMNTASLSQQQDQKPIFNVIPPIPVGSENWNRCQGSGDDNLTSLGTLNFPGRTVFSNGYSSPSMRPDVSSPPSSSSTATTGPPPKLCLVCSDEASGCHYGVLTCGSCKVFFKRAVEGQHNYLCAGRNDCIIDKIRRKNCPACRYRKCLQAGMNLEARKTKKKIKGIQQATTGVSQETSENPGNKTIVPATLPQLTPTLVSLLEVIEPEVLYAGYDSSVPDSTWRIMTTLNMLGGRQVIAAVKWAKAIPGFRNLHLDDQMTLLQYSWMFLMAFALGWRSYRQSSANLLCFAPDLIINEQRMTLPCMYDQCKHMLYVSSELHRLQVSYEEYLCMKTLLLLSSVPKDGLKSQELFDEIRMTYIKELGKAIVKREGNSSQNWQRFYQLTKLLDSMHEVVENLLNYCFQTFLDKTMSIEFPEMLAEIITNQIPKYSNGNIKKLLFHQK
# Assay: Transrepression activity at glucocorticoid receptor-mediated antiinflammatory activity in human HeLa cells assessed as inhibition of TPA-induced collagenase promoter activity by luciferase reporter gene assay
# Format: cell-based
row,Compound,IC50 [µM]
1,COc1ccc(F)cc1C(C)(C)CC(O)(CNc1cccc2nc(C)ccc12)C(F)(F)F (configuration not stated),0.002

# Biological target: T3, Androgen receptor (Homo sapiens, UniProt P10275)
# T3 sequence (P10275 whole entry): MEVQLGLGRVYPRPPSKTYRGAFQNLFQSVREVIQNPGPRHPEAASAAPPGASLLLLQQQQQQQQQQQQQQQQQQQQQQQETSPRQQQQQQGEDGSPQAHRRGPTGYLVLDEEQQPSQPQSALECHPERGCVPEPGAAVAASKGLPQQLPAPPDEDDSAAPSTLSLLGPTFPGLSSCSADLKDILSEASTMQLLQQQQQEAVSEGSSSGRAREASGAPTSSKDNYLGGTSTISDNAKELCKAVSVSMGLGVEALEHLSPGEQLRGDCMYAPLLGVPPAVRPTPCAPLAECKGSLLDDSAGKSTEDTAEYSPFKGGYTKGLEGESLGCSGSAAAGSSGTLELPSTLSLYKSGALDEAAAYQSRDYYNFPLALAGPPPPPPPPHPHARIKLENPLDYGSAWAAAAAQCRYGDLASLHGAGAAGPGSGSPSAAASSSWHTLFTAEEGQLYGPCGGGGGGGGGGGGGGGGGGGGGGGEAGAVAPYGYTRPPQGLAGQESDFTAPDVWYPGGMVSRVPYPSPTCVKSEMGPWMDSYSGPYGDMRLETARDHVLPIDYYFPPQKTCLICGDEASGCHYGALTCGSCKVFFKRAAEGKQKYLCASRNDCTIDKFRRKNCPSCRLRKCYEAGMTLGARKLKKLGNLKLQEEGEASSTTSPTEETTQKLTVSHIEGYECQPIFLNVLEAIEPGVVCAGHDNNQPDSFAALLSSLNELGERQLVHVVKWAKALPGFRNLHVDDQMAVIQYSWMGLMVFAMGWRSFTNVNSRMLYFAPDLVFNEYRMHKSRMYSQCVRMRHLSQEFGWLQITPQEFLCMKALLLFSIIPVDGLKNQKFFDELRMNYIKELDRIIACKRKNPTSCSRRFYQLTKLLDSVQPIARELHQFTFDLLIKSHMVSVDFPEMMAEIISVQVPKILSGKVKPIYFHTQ
# Assay: Binding affinity to human recombinant androgen receptor expressed in baculovirus infected Sf9 cells
row,Compound,IC50 [µM]
1,COc1ccc(F)cc1C(C)(C)CC(O)(CNc1ccc2c(=O)onc(C)c2c1)C(F)(F)F (configuration not stated),> 1
2,COc1ccc(F)cc1C(C)(C)CC(O)(C(=O)Nc1ccc2c(=O)onc(C)c2c1)C(F)(F)F (configuration not stated),0.501
3,Cc1noc(=O)c2ccc(NC(=O)C(O)(CC(C)(C)c3cccc4c3OCC4)C(F)(F)F)cc12 (configuration not stated),0.631
4,COc1ccc(F)cc1C(C)(C)CC(O)(CNc1cccc2nc(C)ccc12)C(F)(F)F (configuration not stated),> 1
5,CC(C)(CC(O)(CNc1cccc2ccccc12)C(F)(F)F)c1cc(F)ccc1O (configuration not stated),> 1

# Biological target: T2, Glucocorticoid receptor
# Assay: Binding affinity to human recombinant glucocorticoid receptor expressed in baculovirus infected Sf9 cells
row,Compound,IC50 [µM]
1,COc1ccc(F)cc1C(C)(C)CC(O)(CNc1ccc2c(=O)onc(C)c2c1)C(F)(F)F (configuration not stated),0.01
2,COc1ccc(F)cc1C(C)(C)CC(O)(C(=O)Nc1ccc2c(=O)onc(C)c2c1)C(F)(F)F (configuration not stated),0.001
3,COc1ccc(F)cc1C(C)(C)CC(O)(CNc1cccc2nc(C)ccc12)C(F)(F)F (configuration not stated),0.000631
4,CC(C)(CC(O)(CNc1cccc2ccccc12)C(F)(F)F)c1cc(F)ccc1O (configuration not stated),0.0158

# Biological target: T2, Glucocorticoid receptor
# Assay: Transrepression activity at glucocorticoid receptor-mediated antiinflammatory activity in human THP1 cells assessed as inhibition of LPS-induced IL-8 production
# Format: cell-based, THP-1
row,Compound,IC50 [µM]
1,COc1ccc(F)cc1C(C)(C)CC(O)(CNc1cccc2nc(C)ccc12)C(F)(F)F (configuration not stated),0.0251
2,CC(C)(CC(O)(CNc1cccc2ccccc12)C(F)(F)F)c1cc(F)ccc1O (configuration not stated),> 1

# Biological target: T2, Glucocorticoid receptor
# Assay: Transactivation activity at glucocorticoid receptor in human HeLa cells assessed as induction of MMTV promoter activity by luciferase reporter gene assay
# Format: cell-based
row,Compound,EC50 [µM]
1,COc1ccc(F)cc1C(C)(C)CC(O)(CNc1cccc2nc(C)ccc12)C(F)(F)F (configuration not stated),0.0251

# Biological target: T4, Progesterone receptor (Homo sapiens, UniProt P06401)
# T4 sequence (P06401 whole entry): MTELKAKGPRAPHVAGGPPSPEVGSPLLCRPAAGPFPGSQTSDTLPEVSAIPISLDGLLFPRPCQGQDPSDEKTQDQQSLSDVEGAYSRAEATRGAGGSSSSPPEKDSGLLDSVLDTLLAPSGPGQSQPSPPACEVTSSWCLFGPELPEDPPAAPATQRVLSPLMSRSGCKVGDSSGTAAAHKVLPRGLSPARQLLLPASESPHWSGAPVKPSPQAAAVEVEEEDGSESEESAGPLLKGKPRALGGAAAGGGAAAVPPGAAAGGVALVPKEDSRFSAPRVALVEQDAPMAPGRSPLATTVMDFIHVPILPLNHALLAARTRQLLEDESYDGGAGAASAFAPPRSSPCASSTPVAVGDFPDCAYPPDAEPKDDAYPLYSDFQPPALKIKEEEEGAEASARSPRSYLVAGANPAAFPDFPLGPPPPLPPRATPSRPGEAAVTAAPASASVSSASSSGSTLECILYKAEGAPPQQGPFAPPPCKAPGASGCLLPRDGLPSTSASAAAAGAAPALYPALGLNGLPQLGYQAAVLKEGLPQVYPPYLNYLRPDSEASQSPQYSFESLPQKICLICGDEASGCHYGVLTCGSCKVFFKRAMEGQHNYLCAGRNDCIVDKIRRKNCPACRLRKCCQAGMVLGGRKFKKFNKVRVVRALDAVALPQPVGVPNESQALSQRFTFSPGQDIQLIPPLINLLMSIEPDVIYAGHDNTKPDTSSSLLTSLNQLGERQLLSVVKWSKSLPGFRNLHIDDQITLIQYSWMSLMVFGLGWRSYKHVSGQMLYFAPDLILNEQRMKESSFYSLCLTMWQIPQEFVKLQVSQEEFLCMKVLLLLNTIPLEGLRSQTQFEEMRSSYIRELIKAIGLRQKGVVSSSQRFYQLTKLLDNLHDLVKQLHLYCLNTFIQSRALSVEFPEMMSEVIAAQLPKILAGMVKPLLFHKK
# Assay: Binding affinity to human recombinant progesterone receptor expressed in baculovirus infected Sf9 cells
# Summary of the method: as §1
row,Compound,IC50 [µM]
1,COc1ccc(F)cc1C(C)(C)CC(O)(CNc1ccc2c(=O)onc(C)c2c1)C(F)(F)F (configuration not stated),0.0158
2,COc1ccc(F)cc1C(C)(C)CC(O)(C(=O)Nc1ccc2c(=O)onc(C)c2c1)C(F)(F)F (configuration not stated),0.0126
3,COc1ccc(F)cc1C(C)(C)CC(O)(CNc1cccc2nc(C)ccc12)C(F)(F)F (configuration not stated),> 1
4,CC(C)(CC(O)(CNc1cccc2ccccc12)C(F)(F)F)c1cc(F)ccc1O (configuration not stated),> 1
